Laboratory results: the RNAGym collection of RNA variant scans (doi:10.1126/science.aae0568)
This sample holds only a part of the variants without activity.

B1: tRNA (parent)
chain: GUUCCGUUGGCGUAAUGGUAACGCGUCUCCCUCCUAAGGAGAAGACUGCGGGUUCGAGUCCCGUACGGAACG

Variants of: B1
Test: yeast fitness relative to wild type (ratio to wild type); higher = fitter; tRNA-Arg(CCU), competitive growth, 37 C, YPD
Procedure, shortened: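 Genotype frequency changes were the basis for Darwinian fitness relative to wild type. The frequencies came from 100-nucleotide paired-end sequencing of gene amplicons from the start population and each end population of pooled yeast strains with tRNA-Arg(CCU) gene variants at the native locus. Competition ran in YPD at 37°C for 24 hours in six replicates, genotypes needed ≥ 100 starting reads, and estimates < 0.5 were set to 0.5.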

Variant	yeast fitness
C34U U47C	0.67
A36C G48C U53C A70C	≤ 0.5
U35A C62A	≤ 0.5
U35C G48C C55U G56A	0.573
U35C A45G C49G G56A A65C	≤ 0.5
U35G A69U	0.769
A36G A40C A42G	0.768
U35C G51C C55U	≤ 0.5
A36C C55U A65C	0.632
U35A G48A	0.644
U35G C49G U64A	0.525
A36C A40G G48A A65U C66U A69U	≤ 0.5
U35C A42U C62G	0.546
C34U U35A	≤ 0.5
U35G A45U A57C	≤ 0.5
U35A U47C C49U C62A A69G	0.718
A36C A70C	0.605
A36C A70G	0.605
A36C C61A	0.523
A36C G41C C61U	≤ 0.5
A36C A57G	0.642
U35C U64G C66G	≤ 0.5
C34U C55U G63C	≤ 0.5
C34U G39A C62U	0.607

Variant	yeast fitness
U35C A69U	0.949
U35C A69C	0.943
U35A A65U	0.757
U35A A65C	0.781
A36G A42U	0.902
A36G A42C	0.976
U35C C55A A69U	≤ 0.5
U35C C46G	0.906
U35C C46U	0.938
C34U C61G A70C	0.528
C34U C61G A70U	≤ 0.5
U35C C60U C66U	≤ 0.5
U35C A36U A40U C55U A57C	0.865
C34U G48C	0.674
U35A A42G	0.681
A36C G38A U54C G58A	≤ 0.5
A36C A45C G48A G52C G68A	≤ 0.5
A36C U59A	0.569
U35A A36G	0.65
C34U G38A C61G	≤ 0.5
A36C A37G C55A	0.534
U35C A36C A40U C61G	≤ 0.5
U35G A70U	0.674
U35A G50A A69U	0.621

Variant	yeast fitness
U35A C60A	0.535
U35A C60U	≤ 0.5
A36C G50C G63C	0.652
C34U C55U C66U	0.532
U35C A42C G52C U53C G68U	≤ 0.5
A36C A69C	0.644
C34U G50A	0.67
A36C A45U	0.591
U35C A36U	0.603
U35C A57C G68C	≤ 0.5
A36C C49G	0.56
A36C C49U	0.557
A36C C49A	0.563
U35A C60G C62G	≤ 0.5
C34U C60G A70C	≤ 0.5
A36C G58C C62U	≤ 0.5
C34U G68A	0.774
C34U G41A C49G	0.535
U35A A57C U64A G68A	≤ 0.5
C34U U35C A70C	≤ 0.5
U35A C62A C66G	0.66
A36G A42G C46G	0.698
U35A A45G	0.759
U35A A57U A69U	≤ 0.5

Variant	yeast fitness
A36C	0.705
A36G	0.993
A36C C55U G68C A70G	≤ 0.5
A36C C61U A65U	≤ 0.5
C34U G58C C60U C66G	≤ 0.5
U35C A42C A43G G48A	0.576
U35C U47A	0.734
A36C A37C U53G A70C	0.582
U35C A40U	0.856
U35A A40U G41C C49A	≤ 0.5
A36G A42G C46G G68C	≤ 0.5
U35G A42U A69C	≤ 0.5
U35C C60G C61U	≤ 0.5
A36C C55G	0.556
A36C C55A	≤ 0.5
C34U C55U C60A	≤ 0.5
A36G A42C G68C	0.608
U35G C46U	0.628
A36C G39C A65C	0.598
A36C A57C G68A	0.541
C34U U47A A70U	0.534
U35C A70U	0.812
U35C A70G	0.781
C34U U54C A70U	≤ 0.5

Variant	yeast fitness
C34U U35A C49G	0.57
U35C U47A C49U	0.603
U35C A36G A45C	0.825
C34U C55U G67C	0.558
C34U G44C U53C	≤ 0.5
U35A A36U A57G	≤ 0.5
U35C G38U C46U C55G	≤ 0.5
U35C A43G U54C	≤ 0.5
A36C C49G C61G C62G	≤ 0.5
C34U G38A	0.689
C34U G38A G44C	≤ 0.5
U35C C49U G63C	0.548
U35C G56A	0.735
A36G A42C A69U	0.744
U35A A37G A40G A43U A45C	≤ 0.5
C34U G67A G68C	0.653
A36C G50A C55A	0.766
A36C A43C	0.626
C34U U47G G58C	0.518
U35G A45C G56C	≤ 0.5
U35C C62A A69U	0.551
C34U C49U C61A	≤ 0.5
C34U G38C C55A U64C	≤ 0.5
C34U G41A U47A G58C G63C G67A	≤ 0.5

Variant	yeast fitness
C34U G67C	0.723
A36C C49U C55U C62G G68C	≤ 0.5
C34U C55U A65U	0.607
U35A A36G G48A C49U	≤ 0.5
U35C A65G C66U	0.675
U35A C60G G67U	≤ 0.5
A36C G56A	0.61
A36C G56C	0.793
C34U G51A	0.547
U35C G58A	0.77
U35C U59A	0.878
U35C A37U A43C C46U C49U G68A	≤ 0.5
A36C A37G C49A A69U	≤ 0.5
C34U C55A A70U	0.619
A36C U54G	0.522
U35C A45U G68A	0.668
A36C C46A C49U	0.562
C34U U64A	0.597
U35A C61A A70U	≤ 0.5
U35A A57C	≤ 0.5
A36C A40U A70U	≤ 0.5
A36C C62U	0.583
C34U U35G G38A C62U A65C	≤ 0.5
U35C A42G C55A	≤ 0.5

Variant	yeast fitness
A36C A43U U47A U54A	≤ 0.5
A36C U47A G48C C62G	≤ 0.5
U35C G39C	0.747
A36G A42G A70G	0.54
U35C G44A C46G G50C U53A	0.583
C34U C66U	0.555
A36C U54A C61G	0.635
U35C C61A A69U	≤ 0.5
A36C A37C	0.54
U35A G68U	0.6
U35C G38A	0.891
C34U G39C C49G	≤ 0.5
U35G G68C	0.619
U35G C49G A65C	≤ 0.5
A36C A57C C61U A69C	≤ 0.5
A36C G67U	0.596
A36C G67C	0.537
U35A C55U	0.564
U35A C55A	≤ 0.5
A36C A37C A57C	≤ 0.5
A36C C55U U59A	≤ 0.5
A36C G56C C66U	≤ 0.5
A36C G63C	0.558
